Measurements from ChEMBL document CHEMBL2434855, “Aggrecanase-2 inhibitors based on the acylthiosemicarbazide zinc-binding group” (Eur J Med Chem, 2013).

Columns and labels:
[1] = target: T1, A disintegrin and metalloproteinase with thrombospondin motifs 5 (Homo sapiens, UniProt Q9UNA0); assay: Inhibition of human recombinant ADAMTS-5 using QTVTWPDMELPLPRNITEGEARGSVIL-TVKPIFEVSPSPL(biotinyl)K as substrate incubated 10 mins prior to substrate addition measured after 3 hrs by spectrophotometry
T1 sequence (Q9UNA0 whole entry): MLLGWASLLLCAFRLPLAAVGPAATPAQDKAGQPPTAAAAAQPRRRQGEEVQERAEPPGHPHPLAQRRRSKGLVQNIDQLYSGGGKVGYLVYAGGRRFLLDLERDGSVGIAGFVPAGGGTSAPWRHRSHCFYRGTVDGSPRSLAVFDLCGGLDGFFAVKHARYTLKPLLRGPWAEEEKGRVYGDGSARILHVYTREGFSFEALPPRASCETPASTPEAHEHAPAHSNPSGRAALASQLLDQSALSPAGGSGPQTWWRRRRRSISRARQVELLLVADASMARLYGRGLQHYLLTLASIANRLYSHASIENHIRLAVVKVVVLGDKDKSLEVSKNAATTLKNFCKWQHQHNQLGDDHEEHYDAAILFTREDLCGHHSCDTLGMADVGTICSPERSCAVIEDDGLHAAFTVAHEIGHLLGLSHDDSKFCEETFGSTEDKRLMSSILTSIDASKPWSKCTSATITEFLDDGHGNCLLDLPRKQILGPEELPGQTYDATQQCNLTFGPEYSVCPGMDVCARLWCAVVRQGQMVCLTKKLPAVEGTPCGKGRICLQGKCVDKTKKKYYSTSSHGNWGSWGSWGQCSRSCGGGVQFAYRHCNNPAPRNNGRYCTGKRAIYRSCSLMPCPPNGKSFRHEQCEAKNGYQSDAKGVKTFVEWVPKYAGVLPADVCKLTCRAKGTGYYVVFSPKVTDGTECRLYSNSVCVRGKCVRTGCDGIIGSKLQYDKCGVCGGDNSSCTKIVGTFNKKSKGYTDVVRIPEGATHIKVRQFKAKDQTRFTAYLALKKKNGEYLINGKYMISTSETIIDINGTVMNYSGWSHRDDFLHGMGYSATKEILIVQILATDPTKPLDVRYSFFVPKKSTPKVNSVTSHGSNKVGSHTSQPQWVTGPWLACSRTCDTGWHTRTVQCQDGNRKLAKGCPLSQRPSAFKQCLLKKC

[2] = target: T2, A disintegrin and metalloproteinase with thrombospondin motifs 4 (Homo sapiens, UniProt O75173); assay: Inhibition of human recombinant ADAMTS-4 using QTVTWPDMELPLPRNITEGEARGSVIL-TVKPIFEVSPSPL(biotinyl)K as substrate incubated for 10 mins prior to substrate addition measured after 3 hrs by spectrophotometry
T2 sequence (O75173 whole entry): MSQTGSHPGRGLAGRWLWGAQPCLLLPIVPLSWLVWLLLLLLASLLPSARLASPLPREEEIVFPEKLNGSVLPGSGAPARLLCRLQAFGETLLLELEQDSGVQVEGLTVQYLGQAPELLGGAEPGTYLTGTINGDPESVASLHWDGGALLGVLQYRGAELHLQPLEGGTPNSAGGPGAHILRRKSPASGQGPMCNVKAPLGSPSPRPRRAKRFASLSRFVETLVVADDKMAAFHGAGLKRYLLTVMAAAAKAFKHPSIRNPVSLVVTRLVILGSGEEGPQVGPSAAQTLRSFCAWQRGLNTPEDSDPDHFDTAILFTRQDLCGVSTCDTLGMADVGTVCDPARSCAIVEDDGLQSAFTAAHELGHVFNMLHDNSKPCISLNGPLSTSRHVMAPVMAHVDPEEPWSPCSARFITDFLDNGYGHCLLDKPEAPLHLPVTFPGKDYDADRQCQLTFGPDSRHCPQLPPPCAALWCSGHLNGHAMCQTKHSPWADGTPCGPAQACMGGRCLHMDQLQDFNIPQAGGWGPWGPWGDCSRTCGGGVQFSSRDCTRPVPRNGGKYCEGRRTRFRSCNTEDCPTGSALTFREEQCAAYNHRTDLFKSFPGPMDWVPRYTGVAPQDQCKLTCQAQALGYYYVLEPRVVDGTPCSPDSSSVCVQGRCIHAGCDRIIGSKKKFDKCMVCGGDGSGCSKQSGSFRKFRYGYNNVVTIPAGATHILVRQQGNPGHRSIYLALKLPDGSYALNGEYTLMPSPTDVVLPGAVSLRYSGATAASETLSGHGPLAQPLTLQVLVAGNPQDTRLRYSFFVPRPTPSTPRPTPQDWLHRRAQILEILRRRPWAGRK
Method in brief: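 It was then added to streptavidin wells coated with the biotinylated 41-mer aggrecan peptide and reacted for 3 h at 37 °C. Cleavage product was detected by BC-3 anti-ARGxx ELISA with HRP and TMB, read at 450 nm.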

[3] = Solubility of the compound at 100 uM; type: physicochemical
[4] = target: T3, A disintegrin and metalloproteinase with thrombospondin motifs 5 (Homo sapiens) (UniProt Q9UNA0); assay: Inhibition of human recombinant ADAMTS-5 using QTVTWPDMELPLPRNITEGEARGSVIL-TVKPIFEVSPSPL(biotinyl)K as substrate at 100 uM incubated 10 mins prior to substrate addition measured after 3 hrs by spectrophotometry
T3 sequence (whole entry): T1 sequence (Q9UNA0 whole entry)

[5] = target: T3, A disintegrin and metalloproteinase with thrombospondin motifs 5 (Homo sapiens); assay: Inhibition of human recombinant ADAMTS-5 using bovine articular aggrecan as substrate incubated 20 mins prior to substrate addition measured after 48 hrs by spectrophotometry
Method in brief: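 ADAMTS-5 (3.4 µL of 600 nM stock) was pre-incubated 20 min at 37 °C with compound or 4% DMSO vehicle in Tris/NaCl/CaCl₂/Brij35, pH 7.5. Bovine articular aggrecan (50 µg/mL final) was added for 48 h at 37 °C, then stopped with EDTA. Samples were bound to PVDF and digested with chondroitinase ABC and keratanase. The ARGSVIL neoepitope was detected by BC-3 ELISA with TMB, read at 450 nm.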

SMILES | IC50 [1] [nM] | also measured
O=C(NNC(=S)NCCCCC1CCCCC1)C1CNc2cc(Cl)ccc2O1 (stereo not given) | 1260 | 
O=C(COc1cccc2ccccc12)NNC(=S)NCCCCC1CCCCC1 | 880 | IC50 [2]: 1000 nM
O=C(COc1ccc(-c2ccccc2)cc1)NNC(=S)NCc1ccc(-c2ccccc2)cc1 | 60000 | solubility [3]: Insoluble
O=C(COc1cccc(Cl)c1)NNC(=S)NCc1ccc(-c2ccccc2)cc1 | 2100 | 
O=C(COc1cccc2ccccc12)NNC(=S)NCc1ccc(-c2ccccc2)cc1 | 4100 | 
O=C(COc1ccc(Cl)cc1)NCC(=S)NCc1ccc(-c2ccccc2)cc1 | > 100000 | inhibition [4]: < 30%
O=C(COc1ccc(Cl)cc1)NNC(=S)NCCCc1ccccc1 | 1400 | IC50 [2]: 2000 nM
O=C(COc1ccccc1)NNC(=S)NCCCCC1CCCCC1 | > 100000 | inhibition [4]: < 20%
O=C(COc1ccccc1Cl)NNC(=S)NCc1ccc(-c2ccccc2)cc1 | 1900 | 
CC(=O)NNC(=S)NCCCCC1CCCCC1 | > 100000 | inhibition [4]: < 20%
O=C(COc1ccc(Cl)cc1)NNC(=S)NCc1cccc(-c2ccccc2)c1 | 2300 | 
O=C(COc1ccc([N+](=O)[O-])cc1)NNC(=S)NCCCCC1CCCCC1 | 810 | IC50 [2]: 790 nM
O=C(COc1ccc(F)cc1)NNC(=S)NCc1ccc(-c2ccccc2)cc1 | 100000 | inhibition [4]: 49%
O=C(NNC(=S)NCc1ccc(-c2ccccc2)cc1)C1CNc2cc(Cl)ccc2O1 (stereo not given) | 3300 | 
O=C(COc1ccc(Cl)cc1)NNC(=S)NCc1ccccc1-c1ccccc1 | 490 | IC50 [2]: 2900 nM
O=C(COc1ccc(Cl)c(Cl)c1)NNC(=S)NCc1ccc(-c2ccccc2)cc1 | 1200 | 
O=C(COc1ccc(OCc2ccccc2)cc1)NNC(=S)NCc1ccc(-c2ccccc2)cc1 | 1000 | 
O=C(COc1ccc(Cl)cc1)NNC(=S)NCc1cccnc1 | 100000 | inhibition [4]: 50%
CC(C)(Oc1ccc(Cl)cc1)C(=O)NNC(=S)NCc1ccc(-c2ccccc2)cc1 | 6900 | 
O=C(COc1ccc(Cl)cc1Cl)NNC(=S)NCc1ccc(-c2ccccc2)cc1 | 1200 | 
O=C(Cc1ccc(-c2ccccc2)cc1)NNC(=S)NCCCCC1CCCCC1 | 300 | IC50 [2]: 730 nM
O=C(COc1ccc([N+](=O)[O-])cc1)NNC(=S)NCc1ccc(-c2ccccc2)cc1 | 4000 | 
O=C(COc1ccc(C(F)(F)F)cc1)NNC(=S)NCCCCC1CCCCC1 | 540 | IC50 [2]: 610 nM

SMILES | IC50 [1] [nM] | also measured
O=C(COc1ccc(Cl)cc1)NNC(=S)NCCc1ccccc1 | 2800 | 
O=C(COc1ccc(Cl)cc1)NNC(=S)NCc1ccc(-c2ccccc2)cc1 | 1200 | 
CN(CCCCc1ccccc1)C(=S)NNC(=O)COc1ccc(Cl)cc1 | 1100 | IC50 [2]: 1500 nM
O=C(COc1ccc(Cl)cc1)NCC(S)C(=O)NCCc1ccccc1 (stereo not given) | 8700 | 
O=C(COc1ccc2ccccc2c1)NNC(=S)NCc1ccc(-c2ccccc2)cc1 | 3200 | 
O=C(COc1ccc(Cl)cc1)NNC(=S)N1CCC(Cc2ccccc2)CC1 | 1600 | 
O=C(Cc1ccc(-c2ccccc2)cc1)NNC(=S)NCCc1ccc(Cl)cc1 | 5200 | 
O=C(NNC(=S)NCCCCC1CCCCC1)c1ccc(Cl)cc1 | 670 | inhibition [5]: Dose-dependent effect; IC50 [2]: 1400 nM
COc1ccc(OCC(=O)NNC(=S)NCc2ccc(-c3ccccc3)cc2)cc1 | 1700 | 
O=C(COc1ccc(Cl)cc1)NNC(=S)NCCCn1ccnc1 | 1600 | 
O=C(COc1ccc(Cl)cc1)NNC(=S)NCc1ccccc1 | 12600 | 
COc1ccc(OCC(=O)NNC(=S)NCCCCC2CCCCC2)cc1 | > 100000 | inhibition [4]: 50%
O=C(Cc1nc(-c2cnccn2)no1)NNC(=S)NCCCCC1CCCCC1 | 3100 | 
O=C(CNc1ccc(Cl)cc1)NNC(=S)NCc1ccc(-c2ccccc2)cc1 | 6300 | 
O=C(Cc1nc(-c2ccccc2)no1)NNC(=S)NCCCCC1CCCCC1 | 340 | 
CN(NC(=S)NCCCCC1CCCCC1)C(=O)COc1ccc(Cl)cc1 | > 100000 | inhibition [4]: < 30%
O=C(NNC(=S)NCc1ccc(-c2ccccc2)cc1)c1ccc(Cl)cc1 | 700 | IC50 [2]: 1600 nM
O=C(COc1ccc(C(F)(F)F)cc1)NNC(=S)NCc1ccc(-c2ccccc2)cc1 | 1700 | 
O=C(COc1ccc(Cl)cc1)Nn1ccn(Cc2ccc(-c3ccccc3)cc2)c1=S | > 100000 | inhibition [4]: < 30%
CN(NC(=S)NCc1ccc(-c2ccccc2)cc1)C(=O)COc1ccc(Cl)cc1 | > 100000 | inhibition [4]: < 30%
O=C(COc1ccc(Cl)cc1)NNC(=S)NCCCCc1ccccc1 | 1000 | 
O=C(COc1ccccc1)NNC(=S)NCc1ccc(-c2ccccc2)cc1 | 10000 | 
